Laboratory results: ChEMBL document CHEMBL1141933 (J Med Chem, 2005)

Tests used:
Plasmodium falciparum [1] = test: Effective dose against chloroquine-sensitive, pyrimethamine-sensitive, mefloquine-sensitive Plasmodium falciparum 3D7; assay type: functional; conditions: read-out: ED50 (the source's name)
How it was run: (§1)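 Asynchronous culture in human A+ erythrocytes at 0.5% parasitemia and 0.5% hematocrit, in RPMI-1640 with 20% heat-inactivated human A+ plasma. Compound added in DMSO; 48 h at 37 C under 5% CO2/5% O2/90% N2. [8-3H]hypoxanthine added for a further 24 h, then incorporation counted. Uninfected-RBC background subtracted; DMSO = 100% growth. ED50 by linear regression; ≥2 tests, mean.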

[2] = target: Protein farnesyltransferase (Rattus norvegicus, UniProt Q02293+Q04631); test: Inhibition of biotinylated lamin B peptide farnesylation by rat farnesyltransferase; assay type: protein-complex assay
Plasmodium falciparum [3] = test: Effective dose against chloroquine-resistant, pyrimethamine-resistant, mefloquine-sensitive Plasmodium falciparum K1; assay type: functional; conditions: read-out: ED50 (the source's name)
How it was run: (§2)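 Asynchronous blood-stage culture (0.5% parasitemia, 0.5% hematocrit) in RPMI-1640 with 20% heat-inactivated human A+ plasma, human A+ erythrocytes. Compound added from DMSO, 48 h at 37 C under 5% CO2/5% O2/90% N2. [8-3H]hypoxanthine then added for a further 24 h and uptake counted. Uninfected-RBC background subtracted; DMSO vehicle = 100% growth. ED50 by linear regression, mean of at least two runs.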

Plasmodium falciparum [4] = test: Effective dose against chloroquine-resistant, pyrimethamine-resistant, mefloquine-sensitive Plasmodium falciparum W2; assay type: functional; conditions: read-out: ED50 (the source's name); how it was run: as §2
[5] = target: T1, Protein farnesyltransferase (PFT) (Plasmodium falciparum, UniProt Q5EI73+Q5EI74); test: Inhibition of biotinylated lamin B peptide farnesylation by Plasmodium falciparum farnesyltransferase; assay type: protein-complex assay
T1 sequence (Q5EI73 whole entry): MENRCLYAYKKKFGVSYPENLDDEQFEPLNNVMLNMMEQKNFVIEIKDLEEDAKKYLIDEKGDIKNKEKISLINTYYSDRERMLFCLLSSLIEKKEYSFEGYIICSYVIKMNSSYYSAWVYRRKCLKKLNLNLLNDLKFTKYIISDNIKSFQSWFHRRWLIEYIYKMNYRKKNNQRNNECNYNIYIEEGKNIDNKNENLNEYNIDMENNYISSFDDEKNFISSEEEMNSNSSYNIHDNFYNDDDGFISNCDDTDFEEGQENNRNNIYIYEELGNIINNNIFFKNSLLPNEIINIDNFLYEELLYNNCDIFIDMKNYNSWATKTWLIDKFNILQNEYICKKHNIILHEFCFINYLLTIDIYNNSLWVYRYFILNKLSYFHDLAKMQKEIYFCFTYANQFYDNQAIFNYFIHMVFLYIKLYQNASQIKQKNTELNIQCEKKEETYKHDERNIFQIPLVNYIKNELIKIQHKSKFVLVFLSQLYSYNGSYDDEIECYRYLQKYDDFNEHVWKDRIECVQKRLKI
T1 sequence (Q5EI74 whole entry): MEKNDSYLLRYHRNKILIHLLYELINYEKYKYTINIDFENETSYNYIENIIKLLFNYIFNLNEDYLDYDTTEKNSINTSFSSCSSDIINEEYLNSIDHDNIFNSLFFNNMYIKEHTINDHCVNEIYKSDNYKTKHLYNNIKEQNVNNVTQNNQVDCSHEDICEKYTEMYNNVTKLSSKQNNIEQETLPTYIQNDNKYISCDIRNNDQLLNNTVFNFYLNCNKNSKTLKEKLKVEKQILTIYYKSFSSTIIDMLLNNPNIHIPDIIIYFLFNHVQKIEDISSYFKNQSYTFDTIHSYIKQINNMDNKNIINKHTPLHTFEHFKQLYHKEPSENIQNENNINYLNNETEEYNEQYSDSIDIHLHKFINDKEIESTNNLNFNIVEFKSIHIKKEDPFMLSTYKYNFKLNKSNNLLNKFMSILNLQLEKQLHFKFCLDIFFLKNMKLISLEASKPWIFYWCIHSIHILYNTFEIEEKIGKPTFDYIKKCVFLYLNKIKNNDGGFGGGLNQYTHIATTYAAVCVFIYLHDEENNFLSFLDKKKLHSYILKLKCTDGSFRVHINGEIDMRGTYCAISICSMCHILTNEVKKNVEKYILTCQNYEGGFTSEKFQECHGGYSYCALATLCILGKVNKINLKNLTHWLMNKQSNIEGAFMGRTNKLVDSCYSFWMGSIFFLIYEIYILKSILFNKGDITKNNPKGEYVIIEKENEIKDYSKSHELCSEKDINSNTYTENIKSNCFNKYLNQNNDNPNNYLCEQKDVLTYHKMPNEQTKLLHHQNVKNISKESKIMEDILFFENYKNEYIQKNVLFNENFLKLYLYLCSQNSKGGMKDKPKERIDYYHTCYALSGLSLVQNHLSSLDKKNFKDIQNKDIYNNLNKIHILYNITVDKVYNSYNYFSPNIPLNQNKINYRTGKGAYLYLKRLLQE

Plasmodium falciparum [6] = test: Effective dose against chloroquine-sensitive, pyrimethamine-sensitive, mefloquine-sensitive Plasmodium falciparum HB3; assay type: functional; conditions: read-out: ED50 (the source's name); how it was run: as §1
Plasmodium falciparum [7] = test: Effective dose against chloroquine-resistant, pyrimethamine-resistant, mefloquine-resistant Plasmodium falciparum Dd2; assay type: functional; conditions: read-out: ED50 (the source's name); how it was run: as §2
Plasmodium falciparum [8] = test: Effective dose against Plasmodium falciparum 3D7; assay type: functional; conditions: read-out: ED50 (the source's name); how it was run: as §1
Plasmodium falciparum [9] = test: Effective dose against Plasmodium falciparum; assay type: functional; conditions: read-out: ED50 (the source's name)

Compound | EC50 (Plasmodium falciparum [1]) | IC50 [2] | EC50 (Plasmodium falciparum [3]) | EC50 (Plasmodium falciparum [4]) | IC50 [5] | EC50 (Plasmodium falciparum [6]) | EC50 (Plasmodium falciparum [7]) | EC50 (Plasmodium falciparum [8]) | EC50 (Plasmodium falciparum [9])
C=C(C)CN(C1Cc2cc(C#N)ccc2N(Cc2cncn2C)C1)S(=O)(=O)c1cn(C)cn1 (configuration not stated) | 0.007 µM | 0.0007 µM | 0.015 µM | 0.021 µM | 0.0006 µM | 0.012 µM | 0.01 µM | – | –
Cn1cnc(S(=O)(=O)N(Cc2ccccc2)C2Cc3cc(C#N)ccc3N(Cc3cncn3C)C2)c1 (configuration not stated) | 0.005 µM | 0.0012 µM | 0.009 µM | 0.014 µM | 0.0006 µM | 0.01 µM | 0.008 µM | – | –
Cn1cnc(S(=O)(=O)N(CC(=O)OC(C)(C)C)C2Cc3cc(C#N)ccc3N(Cc3cncn3C)C2)c1 (configuration not stated) | 0.005 µM | 0.0012 µM | 0.02 µM | – | 0.0009 µM | 0.007 µM | 0.006 µM | – | –
Cc1ccccc1CN(C1Cc2cc(C#N)ccc2N(Cc2cncn2C)C1)S(=O)(=O)c1cn(C)cn1 (configuration not stated) | – | 0.0034 µM | – | – | 0.0015 µM | – | – | 0.055 µM | –
Cn1cncc1CN1CC(N(Cc2ccccn2)S(=O)(=O)c2ccccn2)Cc2cc(C#N)ccc21 (configuration not stated) | – | 0.0038 µM | – | – | 0.0028 µM | – | – | 0.051 µM | –
Cn1cncc1CN1CC(N(CC(=O)NC(C)(C)C)S(=O)(=O)c2nccn2C)Cc2cc(C#N)ccc21 (configuration not stated) | – | 0.005 µM | – | – | 0.008 µM | – | – | > 5 µM | –
C=C(Br)CN(C1Cc2cc(C#N)ccc2N(Cc2cncn2C)C1)S(=O)(=O)c1cn(C)cn1 (configuration not stated) | 0.006 µM | 0.0008 µM | 0.01 µM | 0.014 µM | 0.0004 µM | 0.01 µM | 0.01 µM | – | –
Cn1cnc(S(=O)(=O)N(Cc2ccc3ccccc3c2Br)C2Cc3cc(C#N)ccc3N(Cc3cncn3C)C2)c1 (configuration not stated) | – | 1 µM | – | – | 0.028 µM | – | – | 3 µM | –
Cn1cnc(S(=O)(=O)N(CC(=O)NC(C)(C)C)C2Cc3cc(C#N)ccc3N(Cc3cncn3C)C2)c1 (configuration not stated) | 0.005 µM | 0.0015 µM | 0.007 µM | 0.008 µM | 0.0012 µM | 0.007 µM | 0.004 µM | – | –
Cn1cncc1CN1CC(N(CC(=O)NC(C)(C)C)S(=O)(=O)c2cccnc2)Cc2cc(C#N)ccc21 (configuration not stated) | – | 0.006 µM | – | – | 0.025 µM | – | – | 2.7 µM | –
Cn1cncc1CN1CC(N(CC(=O)NC(C)(C)C)S(=O)(=O)Cc2ccc(F)cc2)Cc2cc(C#N)ccc21 (configuration not stated) | – | 0.0076 µM | – | – | 0.042 µM | – | – | > 5 µM | –
Cn1cncc1C(O)(CN1CCC(C#N)=C(c2cccc3ccccc23)C1)c1ccc(C#N)cc1 (configuration not stated) | – | – | – | – | 0.009 µM | – | – | – | > 5 µM
N#Cc1ccc(Cn2cncc2CN[C@H]2CCN(Cc3cccc(Cl)c3)C2=O)cc1 | – | – | – | – | – | – | – | – | > 5 µM
CSCC[C@H](NC(=O)c1ccc(CNCc2cnc[nH]2)cc1-c1ccccc1C)C(=O)OCc1ccccc1 | – | – | – | – | 1 µM | – | – | – | 0.15 µM
CCSC[C@H](CC1CCCCC1)NCc1ccc(C(=O)N[C@@H](CCSC)C(=O)O)c(-c2ccccc2C)c1 | – | – | – | – | 0.005 µM | – | – | – | > 5 µM
Cn1cncc1CN1CC(N(Cc2cc3nsnc3cc2Cl)S(=O)(=O)c2ccccn2)Cc2cc(C#N)ccc21 (configuration not stated) | – | 0.01 µM | – | – | 0.055 µM | – | – | 3 µM | –
Cc1onc(-c2ccccc2)c1CN(C1Cc2cc(C#N)ccc2N(Cc2cncn2C)C1)S(=O)(=O)c1ccccn1 (configuration not stated) | – | 0.003 µM | – | – | 0.0008 µM | – | – | 0.113 µM | –
Cn1cnc(S(=O)(=O)N(CC2CCN(C(=O)OC(C)(C)C)CC2)C2Cc3cc(C#N)ccc3N(Cc3cncn3C)C2)c1 (configuration not stated) | – | 0.0032 µM | – | – | 0.0011 µM | – | – | 0.1 µM | –
Cn1cncc1CN1CC(N(Cc2ccc3ccccc3c2Br)S(=O)(=O)c2ccccn2)Cc2cc(C#N)ccc21 (configuration not stated) | – | 0.44 µM | – | – | 0.165 µM | – | – | 2.75 µM | –
Cn1cncc1CN1CC(N(CC(=O)NC(C)(C)C)S(=O)(=O)c2ccncc2)Cc2cc(C#N)ccc21 (configuration not stated) | – | 0.16 µM | – | – | 1 µM | – | – | > 5 µM | –
Cn1cncc1CN1CC(N(CC(=O)NC(C)(C)C)S(=O)(=O)c2ccccn2)Cc2cc(C#N)ccc21 (configuration not stated) | – | 0.0018 µM | – | – | 0.0014 µM | – | – | 0.085 µM | –
CSCC[C@H](NC(=O)c1ccc(CNCc2c[nH]cn2)cc1-c1ccccc1C)C(=O)O | – | – | – | – | 0.015 µM | – | – | – | > 20 µM
CCN(CC)CCCC(C)Nc1ccnc2cc(Cl)ccc12 (configuration not stated) [CHLOROQUINE] | 0.008 µM | – | 0.2 µM | 0.125 µM | – | 0.005 µM | 0.078 µM | – | –
NC(=O)N1CCC(CC(=O)N2CCC([C@H]3c4ncc(Br)cc4CCc4cc(Cl)cc(Br)c43)CC2)CC1 [LONAFARNIB] | – | – | – | – | > 0.25 µM | – | – | – | 3 µM
O[C@H](c1cc(C(F)(F)F)nc2c(C(F)(F)F)cccc12)[C@@H]1CCCCN1 [MEFLOQUINE] | 0.024 µM | – | 0.01 µM | 0.009 µM | – | 0.029 µM | 0.1 µM | – | –
CCc1nc(N)nc(N)c1-c1ccc(Cl)cc1 [PYRIMETHAMINE] | 0.039 µM | – | 25 µM | – | – | 0.002 µM | 16 µM | – | –
Cn1cncc1[C@@](N)(c1ccc(Cl)cc1)c1ccc2c(c1)c(-c1cccc(Cl)c1)cc(=O)n2C [TIPIFARNIB] | – | – | – | – | 0.007 µM | – | – | – | 3 µM
